Assay results from ChEMBL document CHEMBL1138838, “Design, chemical synthesis, and biological evaluation of thiosaccharide analogues of morphine- and codeine-6-glucuronide” (J Med Chem, 2004).
Active and inactive are the calls of the source. No cut-off for these calls is given here.

Key:
[1] = Inhibition of [3H]DAMGO binding to Opioid receptor mu 1
In short: (§1)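 Membranes from cells expressing the receptor, homogenized and washed in Tris, resuspended in 50 mM Tris pH 7.5. Incubated 60–120 min at 25 °C with [3H]DAMGO (mu), [3H]DPDPE (delta) or [3H]U69593 (kappa), about 15–30 μg protein. Filtration on glass fiber filters, scintillation counting. IC50 from at least six test concentrations; Ki by Cheng–Prusoff.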

[2] = Inhibition of [3H]DPDPE binding to Opioid receptor delta 1; in short: as §1
[3] = Maximum efficacy for [35S]GTP-gamma-S, binding to Opioid receptor kappa 1; no activity; assay type: functional
In short: (§2)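 Membranes from cells expressing the receptor, washed and resuspended in 20 mM Hepes, 10 mM MgCl2, 100 mM NaCl, pH 7.4. 8–15 μg protein incubated 60 min at 25 °C with 50 pM [35S]GTP-γ-S, 10 μM GDP and test compound. Bound label collected on glass fiber filters and counted; EC50 for stimulation of binding.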

[4] = Maximum efficacy for [35S]GTP-gamma-S, binding to Opioid receptor mu 1; assay type: functional; in short: as §2
[5] = Maximum efficacy for [35S]GTP-gamma-S, binding to Opioid receptor delta 1; assay type: functional; in short: as §2
[6] = Inhibition of [3H]U-69593 binding to Opioid receptor kappa 1; in short: as §1
[7] = Maximum efficacy for [35S]GTP-gamma-S, binding to Opioid receptor kappa 1; assay type: functional; in short: as §2
[8] = Stimulation of [35S]GTP-gamma-S, binding at Opioid receptor kappa 1; not active; assay type: functional; in short: as §2
[9] = Maximum efficacy for [35S]GTP-gamma-S, binding to Opioid receptor kappa 1; not active; assay type: functional; in short: as §2
[10] = Stimulation of [35S]GTP-gamma-S, binding at Opioid receptor mu1; not active; assay type: functional; in short: as §2
[11] = Maximum efficacy for [35S]GTP-gamma-S, binding to mu opioid receptor; not active; assay type: functional; in short: as §2
[12] = Stimulation of [35S]GTP-gamma-S, binding at Opioid receptor kappa; no activity; assay type: functional; in short: as §2

| SMILES | Ki [1] [µM] | Ki [2] [µM] | Emax [3] | Emax [4] | Emax [5] | Ki [6] [µM] | Emax [7] | EC50 [8] | Emax [9] | EC50 [10] | Emax [11] | EC50 [12] |
| --- | --- | --- | --- | --- | --- | --- | --- | --- | --- | --- | --- | --- |
| CN1CC[C@]23c4c5ccc(O)c4O[C@H]2[C@@H](O[C@@H]2O[C@H](C(=O)O)[C@@H](O)[C@H](O)[C@H]2O)C=C[C@H]3[C@H]1C5 [MORPHINE GLUCURONIDE] | 12.9 | 170 | inactive | 45 | 80 | 4060 | – | – | – | – | – | – |
| CC(=O)OCC1OC(SC2C=C[C@H]3[C@H]4Cc5ccc(O)c6c5[C@@]3(CCN4C)[C@H]2O6)C(OC(C)=O)C(OC(C)=O)C1OC(C)=O (stereo in doubt; 5e) [listing 1 of 2 here] | – | – | – | 76 | 45.5 | – | 26.5 | – | – | – | – | – |
| CC(=O)OC1C(SC2C=C[C@H]3[C@H]4Cc5ccc(O)c6c5[C@@]3(CCN4C)[C@H]2O6)OC(C(=O)O)C(OC(C)=O)C1OC(C)=O (stereo partly drawn) | 8.7 | 31.4 | – | 46.6 | 78.7 | 288 | – | Not Active | inactive | – | – | – |
| CC(=O)OC1C(CO)OC(SC2C=C[C@H]3[C@H]4Cc5ccc(O)c6c5[C@@]3(CCN4C)[C@H]2O6)C(OC(C)=O)C1OC(C)=O (stereo partly drawn) | 5.4 | 56.2 | – | 64.5 | 51.5 | 136 | 42.5 | – | – | – | – | – |
| CC(=O)OCC1OC(SC2C=C[C@H]3[C@H]4Cc5ccc(OC(C)=O)c6c5[C@@]3(CCN4C)[C@H]2O6)C(OC(C)=O)C(OC(C)=O)C1OC(C)=O (stereo partly drawn) | 305 | 762 | – | 44.1 | 39.3 | 1390 | 36.9 | – | – | – | – | – |
| COc1ccc2c3c1O[C@H]1C(SC4OC(C(=O)O)C(OC(C)=O)C(OC(C)=O)C4OC(C)=O)C=C[C@H]4[C@@H](C2)N(C)CC[C@]314 (stereo partly drawn) | 463 | 2680 | – | – | 44.2 | > 10000 | – | Not Active | inactive | Not Active | inactive | – |
| CN1CC[C@]23c4c5ccc(O)c4O[C@H]2[C@@H](O)C=C[C@H]3[C@H]1C5 | – | – | – | 93 | – | – | – | – | – | – | – | – |
| CC(=O)OCC1OC(SC2C=C[C@H]3[C@H]4Cc5ccc(O)c6c5[C@@]3(CCN4C)[C@H]2O6)C(OC(C)=O)C(OC(C)=O)C1OC(C)=O (stereo in doubt; 5e) [listing 2 of 2 here] | – | 19.5 | – | – | – | 2970 | – | – | – | – | – | – |
| COC(=O)C1OC(SC2C=C[C@H]3[C@H]4Cc5ccc(O)c6c5[C@@]3(CCN4C)[C@H]2O6)C(OC(C)=O)C(OC(C)=O)C1OC(C)=O (stereo partly drawn) | 5.4 | 15.6 | – | 88.3 | 104 | 11 | 23.5 | – | – | – | – | – |
| COC(=O)C1OC(SC2C=C[C@H]3[C@H]4Cc5ccc(OC(C)=O)c6c5[C@@]3(CCN4C)[C@H]2O6)C(OC(C)=O)C(OC(C)=O)C1OC(C)=O (stereo partly drawn) | 100 | 528 | inactive | 37.8 | 46.8 | 189 | – | – | – | – | – | Not Active |
| COC(=O)C1OC(SC2C=C[C@H]3[C@H]4Cc5ccc(OC)c6c5[C@@]3(CCN4C)[C@H]2O6)C(OC(C)=O)C(OC(C)=O)C1OC(C)=O (stereo partly drawn) | 64 | 438 | – | 19.3 | 64.3 | 499 | 24.3 | – | – | – | – | – |
